Sampled rows, rich in hits. Any-hit rate of the full collection: about 4.6%.
HDAC3 inh: blocks human histone deacetylase 3; O15379; recombinant HDAC3, fluorogenic peptide/trypsin coupled, fluorescence; inhibition, % at 8.3 µM; hit rate 0.15% among 320,000; AID 2718; in the data active = inhibition above about 26%, passing the limit was not always enough; inconclusive = no clear call, values can overlap the other calls
Target sequence (O15379 whole entry, looked up): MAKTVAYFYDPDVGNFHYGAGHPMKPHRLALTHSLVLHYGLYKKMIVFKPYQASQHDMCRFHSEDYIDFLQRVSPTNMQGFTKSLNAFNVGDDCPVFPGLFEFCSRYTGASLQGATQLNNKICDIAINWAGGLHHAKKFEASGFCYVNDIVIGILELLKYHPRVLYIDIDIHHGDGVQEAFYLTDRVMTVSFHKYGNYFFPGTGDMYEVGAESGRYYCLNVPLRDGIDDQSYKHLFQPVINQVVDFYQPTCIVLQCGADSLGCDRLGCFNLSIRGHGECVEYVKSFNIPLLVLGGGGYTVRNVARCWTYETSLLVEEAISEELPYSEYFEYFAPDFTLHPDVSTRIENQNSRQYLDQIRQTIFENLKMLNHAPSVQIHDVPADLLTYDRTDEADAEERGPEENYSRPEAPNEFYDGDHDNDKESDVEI
FAS-TE inh: inhibitors of human fatty acid synthase thioesterase domain; hit rate 0.67% among 360,000; inhibition, % at 15 µM; P49327; AID 602261; recombinant FAS-TE, OMFH fluorogenic substrate, fluorescence endpoint;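 active = compounds whose normalised, plate-corrected inhibition of enzyme fluorescence in the single-dose primary screen is 50% or more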
Rtt109 Vps75: blocks Candida albicans Rtt109/Vps75 acetyltransferase activity. Q5AAJ8. purified Rtt109/Vps75, ThioGlo CoA-SH fluorescence, 4 h. hit rate 0.16% among 330,000. AID 540336. inhibition, % at 34.9 µM;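 active = inhibition of at least 50% in every replicate; inconclusive = best replicate reaches 50% inhibition but some replicates fall short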
ALR H2O2 inh: blocks human ALR sulfhydryl oxidase activity; P55789; hit rate 3.8% among 290,000; inhibition, % (no concentration beside the values); purified ALR, DTT oxidation, H2O2 HRP-luminol luminescence;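 active = mean replicate inhibition above about 79%, with every replicate also reaching it, limit read from the data; inconclusive = only one of the two criteria met; inactive = mean below limit and not every replicate reaching it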
PfM18AAP inh: blocks P. falciparum M18 aspartyl aminopeptidase; recombinant PfM18AAP, H-Glu-NHMec fluorogenic cleavage; inhibition, % at 7.35 µM; hit rate 1.2% among 290,000; AID 1822;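 active = inhibition above the campaign mean inhibition over all tested compounds plus 3 SD, cut at about 28% in these data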
UCH37 inh: human UCH37 deubiquitinating enzyme inhibition | Q9Y5K5 | purified proteasome/UCH37, Ub-AMC cleavage fluorescence | inhibition, % (test concentration not listed) | hit rate 0.33% among 330,000 | AID 588478;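 active = mean inhibition over replicate wells above about 20%, limit read from the data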
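Signal – fluorescence, ex 355 nm, em 460 nm · System – Proteasome-bound UCH37 · Input – 0.15 nM proteasome as dispensed · Timing – 30 min preincubation with enzyme, 25 min cleavage at room temperature · Read-out basis – percent inhibition of cleavage signal versus uninhibited and no-proteasome wells · Medium – Tris-HCl pH 7.4 with ATP-MgCl2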
A number is an active result; – = inactive; ? = inconclusive; · = not tested or not shown.

SMILES	HDAC3 inh	FAS-TE inh	Rtt109 Vps75	ALR H2O2 inh	PfM18AAP inh	UCH37 inh
C(=NNc1ncnc2ccccc12)c1ccccc1	·	·	·	·	·	–
Cn1c(SCC(=O)Nc2ccccc2)nc(O)cc1=O	–	–	–	98.8	–	–
CCN(CC)c1ccc(/C=N/Nc2nc(C)cc(C)n2)cc1	–	–	·	98.1	–	·
O=C(NN1C(=O)/C(=C/c2ccc(O)cc2)SC1=S)c1ccccc1O	–	–	–	99	–	–
COc1cc(C=c2sc3nc(=O)c(-c4ccccc4)nn3c2=O)ccc1OCCC(C)C	·	·	·	·	·	–
Cc1ccc(S(=O)(=O)N=C2CN(C)C(=O)N2C)cc1	·	·	·	·	·	–
COC(=O)NN=Cc1cccnc1	·	·	·	·	·	–
CC1CN(C(=O)C(C)Sc2nc3ccccc3s2)CC(C)O1 (centres undefined)	–	–	–	99	–	–
CC(=O)NC(C)C(c1cccs1)N1CCN(c2ccccc2)CC1 (centres undefined)	–	–	–	99	–	–
O=C(c1cnn(C(=O)c2cccc(S(=O)(=O)N3CCOCC3)c2)c1)c1ccccc1O	–	–	–	89.7	–	–
Cc1ccc(CON=Cc2c(O)cc(C)oc2=O)cc1	·	·	·	·	·	–
NC(=O)NN=CCCc1ccccc1	·	·	·	·	·	–
CCOc1ccc(NC(=Nc2nc(C)cc(C)n2)NC(C)=O)cc1	·	·	·	·	·	–
N#C/C(=C\c1ccccc1)C(=O)N(c1ccccn1)C1CCCCC1	–	–	–	–	–	–
O=C(NN=C/C=C/c1ccc(Br)cc1)c1ccc2c(c1)OCO2	·	·	·	·	·	–
Cc1ccc(CN2CCN(N=Cc3cccnc3)CC2)cc1	·	·	·	·	·	–
CCNc1ccc(N=Nc2c(C)n(C)n(-c3ccccc3)c2=O)cc1	–	–	?	99	–	–
COc1cc(/C=C2/SC(=O)NC2=O)ccc1Oc1ccc([N+](=O)[O-])cc1[N+](=O)[O-]	–	–	–	97	–	–
Cc1nn(C(C)C(=O)N/N=C/c2ccc(N(C)C)cc2)c(C)c1[N+](=O)[O-] (centres undefined)	–	–	–	98.5	–	·
NC(Cc1ccc([N+](=O)[O-])cc1)=NOC(=O)COc1ccccc1Cl	·	·	·	·	·	–
Cc1ccc(N/N=C/c2ccncc2)cc1	–	–	–	99.2	–	·
O=C(NC(=S)Nc1ccc(O)cc1)c1cncc(Br)c1	–	–	–	99	·	–
Cc1ccc(-c2cc(-c3ccccc3)nc(NN=Cc3cccnc3)n2)cc1	·	·	·	·	·	–
O=C(NNC(=S)Nc1ccc(Cl)c(Cl)c1)c1cccc([N+](=O)[O-])c1	–	–	·	97.6	–	–
COc1ccc(N2CC(NC(=O)N3CCN(c4ccccc4)CC3)CC2=O)cc1 (centres undefined)	–	–	–	96.8	–	–
SMILES	HDAC3 inh	FAS-TE inh	Rtt109 Vps75	ALR H2O2 inh	PfM18AAP inh	UCH37 inh
O=C(CSCc1ccccc1)NN=Cc1ccccc1OCc1ccccc1	·	·	·	·	·	–
O=C(Cc1ccc(Br)cc1)N1CCN(c2ccccc2)CC1	–	–	–	98	–	–
CCS(=O)(=O)c1ccc2oc(=O)c(/C=C(\O)c3ccc(Cl)cc3)nc2c1	–	–	–	–	–	–
O=c1c(-c2ccc(O)cc2)coc2cc(OC3OC(CO)C(O)C(O)C3O)ccc12 (centres undefined)	–	–	–	99.3	–	–
O=C1NC(=O)C(c2ccc(Cl)cc2Cl)N1 (centres undefined)	·	–	–	·	·	–
CCC(=O)N1CCc2cc(S(=O)(=O)CCC(=O)Nc3nc(C)cs3)ccc21	–	–	–	98.6	–	–
O=C(NC(=S)NNC(=O)c1ccccc1F)c1cccnc1	–	–	·	–	29	–
O=C(c1ccncc1)c1ccc(N2CCN(C3CC(=O)N(Cc4cccs4)C3=O)CC2)cc1 (centres undefined)	·	–	–	·	–	–
CSc1nnc(-c2ccccc2N=Cc2c(C)[nH]n(-c3ccc4ccccc4c3)c2=O)c(=O)[nH]1	–	–	–	–	–	–
CC(=NN1CCN(Cc2ccccc2Cl)CC1)c1ccc(F)cc1	·	·	·	·	·	–
O=C(CCC(=O)Nc1ccc(F)cc1)N/N=C/c1ccc(F)cc1	–	–	–	–	–	·
CCCCCCCCOC(=O)c1c(CSC(=N)N)n(C)c2cc(Br)c(OC(C)=O)cc12	33.2	–	·	–	–	–
OCCN(C=NC1=NN(c2cccc(C(F)(F)F)c2)CC1)CCO	–	–	–	·	–	–
CC1CCCC(C)N1C(=O)CSc1nc2ccccc2s1 (centres undefined)	–	–	·	98	–	–
CC(=O)Nc1ccc(S(=O)(=O)NCCSCc2ccco2)cc1	–	–	–	–	–	–
CCN(CC)c1ccc(/C=C2\CCC(/C=N/NC(=O)c3ccc(=O)n(C)c3)=C2N2CCOCC2)cc1	–	–	·	100	–	·

Screens from PubChem BioAssay.
